Active and inactive are the calls of the source. The rule behind the calls is not given here.

In experiment [1] the test system is Blastomyces dermatitidis. The experiment is described as follows: Antifungal activity against Blastomyces dermatitidis Gilchrist & Stokes isolate 1107 at 1 ug/ml after 2 weeks (reference value: 35 mm). It is filed as functional. The note with it: Gilchrist & Stokes isolate 1107, 336 h, read-out: DIZ. The method in brief:
(§1)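 Mycelial phase grown on Sabouraud dextrose agar at 25°C. Agar pH was set to 6 before the test solution was added and was 5.0-5.5 after. Test solutions contained HOAc and Me2SO, and solvent and blank controls were included. Each quadrant was center-inoculated with a 2 × 2 mm piece of a 2-week-old mycelial culture. Colony diameter was measured weekly for 3 weeks and reported as total increments (mm). Duplicates were run.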

In experiment [2] the test system is Blastomyces dermatitidis. Put plainly: Antifungal activity against Blastomyces dermatitidis Gilchrist & Stokes isolate 1107 at 1 ug/ml after 3 weeks (reference value: 40 mm). The format is functional. The note with it: Gilchrist & Stokes isolate 1107, 504 h, read-out: DIZ. The method in brief: as §1
The subject of experiment [3] is Histoplasma capsulatum. Put plainly: Antifungal activity against Histoplasma capsulatum Darling isolate 1098 at 1 ug/ml after 3 weeks (reference value: 28 mm). Particulars: Darling isolate 1098, 504 h, read-out: DIZ. It is filed as functional.
For experiment [4], the system named is Histoplasma capsulatum. The experiment is described as follows: Antifungal activity against Histoplasma capsulatum Darling isolate 1106 at 1 ug/ml after 1 week (reference value: 14 mm). The format is functional. The note with it: Darling isolate 1106, 168 h, read-out: DIZ.
Experiment [5] relates to Blastomyces dermatitidis. The experiment is described as follows: Antifungal activity against Blastomyces dermatitidis Gilchrist & Stokes isolate 1099 at 1 ug/ml after 1 week (reference value: 14 mm). It is filed as functional. Particulars: Gilchrist & Stokes isolate 1099, 168 h, read-out: DIZ. The method in brief: as §1
In experiment [6] the test system is Blastomyces dermatitidis. Put plainly: Antifungal activity against Blastomyces dermatitidis Gilchrist & Stokes isolate 1099 at 1 ug/ml after 2 weeks (reference value: 27 mm). It is filed as functional. Particulars: Gilchrist & Stokes isolate 1099, 336 h, read-out: DIZ. The method in brief:
as §1

In experiment [7] the test system is Blastomyces dermatitidis. The experiment is described as follows: Antifungal activity against Blastomyces dermatitidis Gilchrist & Stokes isolate 1099 at 1 ug/ml after 3 weeks (reference value: 34 mm). It is filed as functional. Particulars: Gilchrist & Stokes isolate 1099, 504 h, read-out: DIZ. The method in brief:
as §1

The subject of experiment [8] is Blastomyces dermatitidis. The experiment is described as follows: Antifungal activity against Blastomyces dermatitidis Gilchrist & Stokes isolate 1107 at 1 ug/ml after 1 week (reference value: 20 mm). It is filed as functional, organism-based. The method in brief: as §1
Experiment [9] deals with Histoplasma capsulatum. The experiment is described as follows: Antifungal activity against Histoplasma capsulatum Darling isolate 1098 at 1 ug/ml after 1 week (reference value: 12 mm). It is filed as functional. Particulars: Darling isolate 1098, 168 h, read-out: DIZ.
In experiment [10] the test system is Histoplasma capsulatum. The experiment is described as follows: Antifungal activity against Histoplasma capsulatum Darling isolate 1098 at 1 ug/ml after 2 weeks (reference value: 21 mm). The format is functional. Particulars: Darling isolate 1098, 336 h, read-out: DIZ.

Regarding `C[C@@H]1[C@H](O)[C@@H](C)/C=C/C=C/C=C/C=C/C=C/C=C/C=C/[C@H](O[C@@H]2O[C@H](C)[C@@H](O)[C@H](N)[C@@H]2O)C[C@@H]2O[C@](O)(C[C@@H](O)C[C@@H](O)[C@H](O)CC[C@@H](O)C[C@@H](O)CC(=O)O[C@H]1C)C[C@H](O)[C@H]2C(=O)O` [AMPHOTERICIN B], the zone of inhibition at 1 µg/mL came out at 19 mm in the experiment with Blastomyces dermatitidis [1]; 32 mm with Blastomyces dermatitidis [2]; 28 mm in the experiment on Histoplasma capsulatum [3]; 9 mm in the experiment on Histoplasma capsulatum [4]; 7 mm in the experiment with Blastomyces dermatitidis [5]; 10 mm in the experiment on Blastomyces dermatitidis [6]. In addition, the results for the zone of inhibition at 1 µg/mL with Blastomyces dermatitidis [7], in the experiment on Histoplasma capsulatum [9] and in the experiment on Histoplasma capsulatum [10] were 19 mm, 9 mm and 19 mm, respectively. Further, the result with Blastomyces dermatitidis [8] was inactive.
